S1P3 agonist = S1P3 (human) receptor agonism | AID 373 | hit rate 0.1% among 60,000 | S1P3 NFAT-BLA reporter cells, FRET ratio; relative to 1 µM S1P, basal subtracted | activation, % at 4.5 µM;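 active means activation above the screen-wide mean plus 3 SD, cut at about 4.5% in these data, passing the limit was not always enough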
Target sequence (Q99500 whole entry, looked up): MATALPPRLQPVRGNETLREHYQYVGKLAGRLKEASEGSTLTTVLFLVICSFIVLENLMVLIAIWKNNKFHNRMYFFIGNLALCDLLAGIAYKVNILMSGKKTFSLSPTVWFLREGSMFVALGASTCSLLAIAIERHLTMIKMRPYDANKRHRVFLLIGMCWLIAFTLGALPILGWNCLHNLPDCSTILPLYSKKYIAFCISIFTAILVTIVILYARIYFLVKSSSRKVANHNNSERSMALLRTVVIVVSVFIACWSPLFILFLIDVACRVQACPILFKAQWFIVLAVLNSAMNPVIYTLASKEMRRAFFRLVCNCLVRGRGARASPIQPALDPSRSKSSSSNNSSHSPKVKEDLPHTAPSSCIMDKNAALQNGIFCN
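Measure – % activation relative to 1 µM S1P (100%), per plate · System – stable CHO line with human S1P3, Gα16, NFAT-BLA reporter · Timing – cells plated overnight, compound 4 h 37 °C, substrate 2 h RT · Technique – fluorescent BLA substrate, ex 405 nm, em 460/535 nm ratio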
S1P1 ag-PAM = activates or potentiates agonism at human S1P1 receptor; S1P1 CRE-bla cells, forskolin, beta-lactamase FRET, potentiator mode; S1P1 agonist co-added at EC20, 2 nM; 100% = saturating reference agonist, 0% = basal; hit rate 0.57% among 56,000; activation, % at 9.5 µM; P21453;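 active means activation above a cutoff set at the mean activation of all tested compounds plus 3 SD, cut at about 54% in these data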;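 further: forskolin at 4 µM as EC80 and the EC20 agonist is SEW2871; 100% = SEW2871 at its EC100 plus forskolin at EC80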
Target sequence (P21453 whole entry, looked up): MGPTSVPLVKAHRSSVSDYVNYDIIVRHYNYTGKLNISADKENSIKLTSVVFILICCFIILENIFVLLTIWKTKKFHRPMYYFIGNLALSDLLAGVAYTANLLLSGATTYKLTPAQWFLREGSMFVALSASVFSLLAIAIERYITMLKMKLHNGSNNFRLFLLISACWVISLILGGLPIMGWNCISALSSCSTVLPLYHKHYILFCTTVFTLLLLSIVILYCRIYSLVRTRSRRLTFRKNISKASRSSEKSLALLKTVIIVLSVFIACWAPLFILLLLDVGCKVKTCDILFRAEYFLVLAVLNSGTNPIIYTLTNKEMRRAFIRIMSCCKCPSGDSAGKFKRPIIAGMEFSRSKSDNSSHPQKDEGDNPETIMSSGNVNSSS
M1 agonist = M1 muscarinic receptor agonism; B-score at 10 µM; AID 626; CHO-M1 cells, Fluo-4 calcium fluorescence, agonist mode; hits give high values; hit rate 3% among 64,000;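 active means fluorescence rise, raw or as B-score row- and column-corrected plate score, outside the 99.7% band of its plate's samples, either direction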
D1 allo mod = allosteric modulators of human D1 dopamine receptor; HEK293 D1, CRE-luciferase, dopamine EC30 potentiation; actives deviate in either direction; B-score at 10 µM; hit rate 5.9% among 58,000; AID 641;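 active means luminescence count or its row- and column-corrected plate score outside the 99.7% band of the plate's sample wells, on either side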
M1 antag = M1 muscarinic receptor (rat) antagonism; B-score at 10 µM; P08482; AID 628; hit rate 3.4% among 64,000; CHO-M1 cells, Fluo-4 calcium, ACh EC80 antagonist mode; hits give low values;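 active means calcium fluorescence response, raw or row-and-column corrected B-score, differing from the plate sample mean either way at a set confidence level, mostly lower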
M1 antag conf = confirmation of rat M1 muscarinic receptor antagonists; hit rate 43% among 1,700; shares compounds with M1 antag; calcium response (max-min fluorescence) at 10 µM; CHO-M1 cells, Fluo-4 calcium, ACh EC80 antagonism; hits give low values;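 active means calcium response below the same-plate mean of wells given acetylcholine alone at its 80%-effect dose, minus 3 SD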;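 further: raw fluorescence intensity difference in arbitrary instrument units and not normalized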
mGluR4 antag = acts on human mGluR4 in M1 antagonist selectivity test; shares compounds with M1 antag; CHO-mGluR4 calcium flux, Fluo-4 fluorescence, glutamate EC80; hits give low values; fluorescence response (max-min) at 10 µM; hit rate 0.9% among 1,700;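 active means fluorescence response below the plate's average for near-maximal glutamate wells, less 3 SD of those wells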;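 further: raw unnormalized fluorescence span taken in the window right after glutamate addition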
* hit, by the source's call; / = not tested or not shown. Only some compounds are listed: those with a hit (about 11% of all), similar ones and a draw of the others.

SMILES | S1P3 agonist | S1P1 ag-PAM | M1 agonist | D1 allo mod | M1 antag | M1 antag conf | mGluR4 antag
Cc1c(NC2=NC3(CCCCC3)Cc3ccccc32)c(=O)n(-c2ccccc2)n1C | -1.2 | -5.7 | -0.0669 | -1.06 | -2.69* | 62* | 200
CCc1cc2c3c(c(=O)oc2cc1OC)CCCC3 | -0.7 | / | 0.0359 | 0.102 | -1.79* | 487 | 202
Clc1ccc(-c2nnc3sc(-c4ccc(Br)o4)nn23)c(Cl)c1 | 0.2 | -16.5 | -0.378 | -0.42 | -0.498 | / | /
COc1cccc(CNCC(=O)N2C(C)CCCC2C)c1 (centres undefined) | -0.4 | 3.9 | -0.506 | -0.0685 | 0.224 | / | /
[O-]/[N+](=C\c1ccncc1)c1ccc(Br)cc1 | / | / | -1.85 | -0.83 | -0.38 | / | /
O=C(COc1ccccc1)NCCc1cn2ccsc2n1 | -0.7 | -4.3 | 0.048 | 0.0123 | -0.373 | / | /
CCC(Sc1nc2c(cnn2-c2ccccc2)c(=O)[nH]1)C(=O)OC (centres undefined) | 0.4 | -20.3 | -0.225 | -1.44 | -2.38* | 546 | 249
CCn1c(=O)cc(SCC(=O)NCCN2CCN(Cc3ccccc3)CC2)c2ccccc21 | -1.1 | 6.7 | 1.31 | 0.853 | -3.55* | 499 | 224
Cc1ccc(S(=O)(=O)/N=C(\CN2CCCCC2)N2CCOCC2)cc1 | 0.6 | -14.9 | -0.043 | 0.573 | -2.59* | 589 | 236
Cc1nc2sccn2c(=O)c1CCN1CCC(=C(c2ccc(F)cc2)c2ccc(F)cc2)CC1 | -3.2 | 8.9 | -0.0154 | -2.93 | -5.14* | 324* | 292
CCCCOc1ccc(NC2=NC3(CCCCC3)N=C(N)N2)cc1 | -0.4 | -17.2 | -0.829 | -3.22 | -2.31* | 458 | 182
CCN(CC)CCOC(=O)c1c(C)oc2ccc(O)cc12 | -0.7 | -23.1 | 0.0484 | -1.61 | -3.31* | 296* | 258
COc1ccc(N2C(=O)CCC(C(=O)N3CCCCC3)C2c2ccc(F)cc2)cc1 (centres undefined) | -0.5 | 2.6 | -0.301 | 0.825 | -0.424 | / | /
O=C(OCn1nnc2ccccc2c1=O)c1ccc(S(=O)(=O)N2CCOCC2)cc1 | / | / | -0.268 | 0.0648 | -0.0955 | / | /
CC1CCC2(CC1)NC(=O)N(CC(=O)NC(=O)NC1CCCC1)C2=O (centres undefined) | 0.2 | -16.3 | -0.408 | 0.488 | 0.184 | / | /
COCCn1c(=N)c(C(=O)NCCc2ccc(OC)cc2)cc2c(=O)n3cccc(C)c3nc21 | -0.5 | -15.0 | 1.2 | -0.225 | -4.35* | 311* | 208
CCN(CCCNC(=O)C1CCN(S(=O)(=O)c2cnc[nH]2)CC1)c1cccc(C)c1 | -0.2 | -3.0 | 0.653 | 1.84 | -0.134 | / | /
O=C(Cn1nnc(-c2cccc(C(F)(F)F)c2)n1)N1CCOCC1 | 0.0 | / | -0.773 | -1.67 | -2.13* | 661 | 182
Cc1ccc(NC(=O)c2ccc3ccccc3n2)nc1 | -1.1 | 21.8 | 0.393 | -1.43 | -0.6 | / | /
Cc1onc(-c2c(Cl)cccc2Cl)c1C(=O)Nc1ccc2c(c1)OCCO2 | -2.1 | 6.8 | -0.627 | 0.522 | -3.06* | 424* | 235
CC(C)n1c(SCc2ccc(Cl)cc2)nc2c1c(=O)[nH]c(=O)n2C | -0.8 | -49.0 | -0.144 | 1.87 | 0.0925 | / | /
O=C(NCCN1CCOCC1)c1ccc2c(c1)N(Cc1ccccc1)C(=O)CS2 | / | / | -0.331 | -0.877 | -2.98* | 344* | 230
COC(=O)CCCc1nc2ccccc2s1 | -0.7 | 11.8 | -1.14 | -0.117 | -2.46* | 633 | 239
CCN(CC)c1ccc(-c2nc3cnccc3n2C)cc1 | -1.3 | 10.1 | 0.141 | -0.801 | -13.7* | 63.9* | 253
CCN(CC)CCOC(=O)C1(c2ccccc2)CCOCC1 | -0.4 | -21.1 | -0.94 | 0.781 | -14.8* | 102* | 237
SMILES | S1P3 agonist | S1P1 ag-PAM | M1 agonist | D1 allo mod | M1 antag | M1 antag conf | mGluR4 antag
Cc1ccc(CSc2nnc(-c3cccs3)n2C)cc1 | 0.2 | 1.7 | -0.4 | 0.158 | -0.233 | / | /
CN1CCN(S(=O)(=O)c2ccc(NC(=O)c3cccc(S(=O)(=O)N4CCCC4)c3)cc2)CC1 | -0.8 | -7.4 | -0.359 | 0.798 | -16.1* | 43* | 210
COc1cc(C(=S)N2CCCC2)ccc1O | -0.2 | -12.6 | -0.913 | / | 0.211 | / | /
Cc1cc(N)n(-c2ccccc2)n1 | / | / | -1.5 | 0.874 | -0.266 | / | /
CCOC(=O)c1cnc(-c2ccccc2)nc1N | -0.6 | 6.5 | -1.66 | -0.773 | -2.18* | 714 | 230
COC(=O)/C=c1/sc2n(c1=O)CCN=2 | -1.3 | -6.4 | -0.363 | -0.148 | 0.203 | / | /
Cn1c(=O)cc(SCC(=O)N2CCN(Cc3ccc4c(c3)OCO4)CC2)c2ccccc21 | 0.6 | 1.1 | 0.463 | 0.219 | -2.09* | 474* | 195
COCCN1Cc2cccc(C(=O)Nc3cccnc3)c2C1=O | -0.5 | -14.7 | 0.0173 | 2.93 | -0.135 | / | /
O=C(Nc1ccc(Cl)cn1)C1CCCN1S(=O)(=O)c1ccccc1 (centres undefined) | -1.7 | -0.1 | -0.00247 | -0.465 | -0.425 | / | /
CCOc1cc(C(=O)OCC(=O)NCc2ccco2)cc(OCC)c1OCC | -0.2 | 0.9 | 0.157 | 0.773 | -0.872 | / | /
O=C(COC(=O)c1ccccc1Oc1ccccc1)NC1CCS(=O)(=O)C1 (centres undefined) | 0.8 | 10.1 | 0.0534 | 0.381 | -1.5* | 617 | 236
Nc1c(C(=O)NC2CC2)c2nc3ccccc3nc2n1-c1ccc2c(c1)OCO2 | 2.1 | -28.9 | -0.542 | -1.34 | -0.138 | / | /
CCCN(CCC)c1nc2ccccc2nc1C(C#N)C(=O)OC(C)COC (centres undefined) | -0.5 | -14.4 | 1.06 | / | 0.879 | / | /
CCN(CC(=O)NCc1ccc(F)cc1)CC(O)COCc1cccc(OC)c1 (centres undefined) | -0.5 | 5.8 | -0.00258 | -0.591 | -0.69 | / | /
CCCCn1c(CN2CCN(c3ccccc3)CC2)nc2c1c(=O)n(C)c(=O)n2C | 0.6 | -15.1 | -0.0126 | -1.1 | -0.134 | / | /
COc1ccccc1CNC(=O)C1COc2ccccc2O1 (centres undefined) | 1.3 | -4.3 | 0.557 | 0.0455 | 0.124 | / | /
CCc1ccc(N(CC(=O)NC)S(C)(=O)=O)cc1 | -1.0 | 27.4 | -0.53 | -0.485 | -1.01 | / | /
CC(C)Oc1ccc(C(=O)Nc2ccc(N3CCCC3)cc2)cc1 | -2.4 | 17.6 | -0.0176 | -0.782 | -2.14* | 405* | 249
O=C(O)c1ccc(NC(=O)C2CC=CCC2C(=O)O)cc1 (centres undefined) | -1.9 | -6.2 | -0.0699 | 0.0493 | -7.23* | 644 | 244
CCN(Cc1ccccc1)C(=O)CSc1nc(C)cc(C)c1C#N | 0.0 | -14.6 | -0.21 | -0.751 | -2.37* | 551 | 238
CCCn1c(=O)c2ccccc2n2c(SCC(=O)c3ccc(F)cc3)nnc12 | 0.7 | 3.6 | -0.322 | -0.0301 | -0.483 | / | /

Compound activity: PubChem BioAssay, several laboratories
